Measurements as given in ChEMBL document CHEMBL4689842, “EUbOPEN Chemogenomics Library wave 1” (2021).

Test system: U2OS
Assay: Multiplex assay against U2OS
Assay type: toxicity, cell-based
Settings: human
Summary of the method: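 At seeding, live cells were stained with Hoechst33342, BioTracker Green Microtubule Cytoskeleton Dye, MitoTracker Red and Annexin V Alexa Fluor 680. After compound addition they were imaged on a CQ1 microscope at 37°C and 5% CO2, and CellPathfinder machine-learning gating sorted them into Hoechst high-intensity objects or normal cells, with normal cells further split into healthy, pyknosed or fragmented nuclei and pyknosed cells into mitotic or apoptotic. Tubulin, mitochondrial-mass and membrane-permeability phenotypes are given as per cents of cells with healthy nuclei.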

[1] = 12 h, 1 µM, compound concentration 1 uM, replicate 1
[2] = 12 h, 1 µM, compound concentration 1 uM, replicate 2
[3] = 12 h, 10 µM, compound concentration 10 uM, replicate 1
[4] = 12 h, 10 µM, compound concentration 10 uM, replicate 2
[5] = 24 h, 1 µM, compound concentration 1 uM, replicate 1
[6] = 24 h, 1 µM, compound concentration 1 uM, replicate 2
[7] = 24 h, 10 µM, compound concentration 10 uM, replicate 1
[8] = 24 h, 10 µM, compound concentration 10 uM, replicate 2
[9] = 48 h, 1 µM, compound concentration 1 uM, replicate 1
[10] = 48 h, 1 µM, compound concentration 1 uM, replicate 2
[11] = 48 h, 10 µM, compound concentration 10 uM, replicate 1
[12] = 48 h, 10 µM, compound concentration 10 uM, replicate 2

## COc1cc(Nc2nccc(-c3cnn4nc(OC)ccc34)n2)cc(C(F)(F)F)c1
[1]
  Population Apoptotic (%): 27%
  Population Fragmented Nuclei (%): 12%
  Population Healthy Nuclei (%): 74%
  Population Hoechst High Intensity Objects (%): 7%
  Population Membrane Permeable-Phenotype (%): 6%
  Population Mitochondria Different-Phenotype (%): 12%
  Population Mitotic Cells (%): 72%
  Population Normal (%): 92%
  Population Pyknosed Nuclei (%): 12%
  Population Tubulin-Different-Phenotype (%): 9%
  Total Cell Count: 189
[2]
  Population Apoptotic (%): 50%
  Population Fragmented Nuclei (%): 8%
  Population Healthy Nuclei (%): 86%
  Population Hoechst High Intensity Objects (%): 3%
  Population Membrane Permeable-Phenotype (%): 2%
  Population Mitochondria Different-Phenotype (%): 16%
  Population Mitotic Cells (%): 50%
  Population Normal (%): 96%
  Population Pyknosed Nuclei (%): 5%
  Population Tubulin-Different-Phenotype (%): 16%
  Total Cell Count: 44
[3]
  Population Apoptotic (%): 60%
  Population Fragmented Nuclei (%): 32%
  Population Healthy Nuclei (%): 55%
  Population Hoechst High Intensity Objects (%): 15%
  Population Membrane Permeable-Phenotype (%): 7%
  Population Mitochondria Different-Phenotype (%): 46%
  Population Mitotic Cells (%): 39%
  Population Normal (%): 84%
  Population Pyknosed Nuclei (%): 11%
  Population Tubulin-Different-Phenotype (%): 27%
  Total Cell Count: 192
[4]
  Population Apoptotic (%): 33%
  Population Fragmented Nuclei (%): 27%
  Population Healthy Nuclei (%): 61%
  Population Hoechst High Intensity Objects (%): 34%
  Population Membrane Permeable-Phenotype (%): 3%
  Population Mitochondria Different-Phenotype (%): 6%
  Population Mitotic Cells (%): 66%
  Population Normal (%): 65%
  Population Tubulin-Different-Phenotype (%): 15%
  Total Cell Count: 82
[5]
  Population Apoptotic (%): 24%
  Population Fragmented Nuclei (%): 14%
  Population Healthy Nuclei (%): 61%
  Population Hoechst High Intensity Objects (%): 6%
  Population Membrane Permeable-Phenotype (%): 7%
  Population Mitochondria Different-Phenotype (%): 20%
  Population Mitotic Cells (%): 75%
  Population Normal (%): 93%
  Population Pyknosed Nuclei (%): 24%
  Population Tubulin-Different-Phenotype (%): 16%
  Total Cell Count: 214
[6]
  Population Apoptotic (%): 45%
  Population Fragmented Nuclei (%): 10%
  Population Healthy Nuclei (%): 77%
  Population Hoechst High Intensity Objects (%): 2%
  Population Membrane Permeable-Phenotype (%): 4%
  Population Mitochondria Different-Phenotype (%): 10%
  Population Mitotic Cells (%): 54%
  Population Normal (%): 97%
  Population Pyknosed Nuclei (%): 12%
  Population Tubulin-Different-Phenotype (%): 19%
  Total Cell Count: 43
[7]
  Population Apoptotic (%): 65%
  Population Fragmented Nuclei (%): 36%
  Population Healthy Nuclei (%): 50%
  Population Hoechst High Intensity Objects (%): 18%
  Population Membrane Permeable-Phenotype (%): 2%
  Population Mitochondria Different-Phenotype (%): 47%
  Population Mitotic Cells (%): 34%
  Population Normal (%): 81%
  Population Pyknosed Nuclei (%): 13%
  Population Tubulin-Different-Phenotype (%): 15%
  Total Cell Count: 197
[8]
  Population Apoptotic (%): 50%
  Population Fragmented Nuclei (%): 26%
  Population Healthy Nuclei (%): 56%
  Population Hoechst High Intensity Objects (%): 29%
  Population Membrane Permeable-Phenotype (%): 0%
  Population Mitochondria Different-Phenotype (%): 23%
  Population Mitotic Cells (%): 50%
  Population Normal (%): 70%
  Population Pyknosed Nuclei (%): 17%
  Population Tubulin-Different-Phenotype (%): 11%
  Total Cell Count: 90
[9]
  Population Apoptotic (%): 53%
  Population Fragmented Nuclei (%): 16%
  Population Healthy Nuclei (%): 54%
  Population Hoechst High Intensity Objects (%): 4%
  Population Membrane Permeable-Phenotype (%): 6%
  Population Mitochondria Different-Phenotype (%): 34%
  Population Mitotic Cells (%): 46%
  Population Normal (%): 95%
  Population Pyknosed Nuclei (%): 28%
  Population Tubulin-Different-Phenotype (%): 15%
  Total Cell Count: 257
[10]
  Population Apoptotic (%): 55%
  Population Fragmented Nuclei (%): 11%
  Population Healthy Nuclei (%): 81%
  Population Hoechst High Intensity Objects (%): 7%
  Population Membrane Permeable-Phenotype (%): 15%
  Population Mitochondria Different-Phenotype (%): 17%
  Population Mitotic Cells (%): 44%
  Population Normal (%): 92%
  Population Pyknosed Nuclei (%): 7%
  Population Tubulin-Different-Phenotype (%): 20%
  Total Cell Count: 55
[11]
  Population Apoptotic (%): 62%
  Population Fragmented Nuclei (%): 45%
  Population Healthy Nuclei (%): 33%
  Population Hoechst High Intensity Objects (%): 20%
  Population Membrane Permeable-Phenotype (%): 14%
  Population Mitochondria Different-Phenotype (%): 36%
  Population Mitotic Cells (%): 37%
  Population Normal (%): 79%
  Population Pyknosed Nuclei (%): 21%
  Population Tubulin-Different-Phenotype (%): 21%
  Total Cell Count: 200
[12]
  Population Apoptotic (%): 69%
  Population Fragmented Nuclei (%): 26%
  Population Healthy Nuclei (%): 48%
  Population Hoechst High Intensity Objects (%): 27%
  Population Membrane Permeable-Phenotype (%): 8%
  Population Mitochondria Different-Phenotype (%): 25%
  Population Mitotic Cells (%): 30%
  Population Normal (%): 72%
  Population Pyknosed Nuclei (%): 26%
  Population Tubulin-Different-Phenotype (%): 20%
  Total Cell Count: 127

## Cl.O=C(O)c1cc(-c2ccc(C3CCNCC3)cc2)c2ccc(-c3ccc(C(F)(F)F)cc3)cc2c1
[1]
  Population Apoptotic (%): 25%
  Population Fragmented Nuclei (%): 16%
  Population Healthy Nuclei (%): 67%
  Population Hoechst High Intensity Objects (%): 7%
  Population Membrane Permeable-Phenotype (%): 8%
  Population Mitochondria Different-Phenotype (%): 9%
  Population Mitotic Cells (%): 74%
  Population Normal (%): 92%
  Population Pyknosed Nuclei (%): 16%
  Population Tubulin-Different-Phenotype (%): 15%
  Total Cell Count: 201
[2]
  Population Apoptotic (%): 50%
  Population Fragmented Nuclei (%): 11%
  Population Healthy Nuclei (%): 83%
  Population Hoechst High Intensity Objects (%): 5%
  Population Membrane Permeable-Phenotype (%): 3%
  Population Mitochondria Different-Phenotype (%): 16%
  Population Mitotic Cells (%): 50%
  Population Normal (%): 94%
  Population Pyknosed Nuclei (%): 5%
  Population Tubulin-Different-Phenotype (%): 36%
  Total Cell Count: 60
[3]
  Population Apoptotic (%): 41%
  Population Healthy Nuclei (%): 74%
  Population Hoechst High Intensity Objects (%): 2%
  Population Membrane Permeable-Phenotype (%): 5%
  Population Mitochondria Different-Phenotype (%): 17%
  Population Mitotic Cells (%): 58%
  Population Normal (%): 97%
  Population Pyknosed Nuclei (%): 11%
  Population Tubulin-Different-Phenotype (%): 14%
  Total Cell Count: 181
[4]
  Population Apoptotic (%): 60%
  Population Fragmented Nuclei (%): 14%
  Population Healthy Nuclei (%): 64%
  Population Hoechst High Intensity Objects (%): 14%
  Population Membrane Permeable-Phenotype (%): 10%
  Population Mitochondria Different-Phenotype (%): 13%
  Population Mitotic Cells (%): 40%
  Population Normal (%): 85%
  Population Pyknosed Nuclei (%): 21%
  Population Tubulin-Different-Phenotype (%): 23%
  Total Cell Count: 38
[5]
  Population Apoptotic (%): 35%
  Population Healthy Nuclei (%): 81%
  Population Hoechst High Intensity Objects (%): 7%
  Population Membrane Permeable-Phenotype (%): 3%
  Population Mitotic Cells (%): 64%
  Population Normal (%): 92%
  Population Pyknosed Nuclei (%): 6%
  Population Tubulin-Different-Phenotype (%): 12%
  Total Cell Count: 249
[6]
  Population Apoptotic (%): 20%
  Population Fragmented Nuclei (%): 11%
  Population Healthy Nuclei (%): 79%
  Population Hoechst High Intensity Objects (%): 3%
  Population Membrane Permeable-Phenotype (%): 4%
  Population Mitochondria Different-Phenotype (%): 9%
  Population Mitotic Cells (%): 80%
  Population Normal (%): 96%
  Population Pyknosed Nuclei (%): 9%
  Population Tubulin-Different-Phenotype (%): 30%
  Total Cell Count: 62
[7]
  Population Apoptotic (%): 41%
  Population Fragmented Nuclei (%): 13%
  Population Healthy Nuclei (%): 72%
  Population Hoechst High Intensity Objects (%): 4%
  Population Membrane Permeable-Phenotype (%): 4%
  Population Mitochondria Different-Phenotype (%): 12%
  Population Mitotic Cells (%): 58%
  Population Normal (%): 95%
  Population Pyknosed Nuclei (%): 13%
  Population Tubulin-Different-Phenotype (%): 13%
  Total Cell Count: 227
[8]
  Population Apoptotic (%): 61%
  Population Fragmented Nuclei (%): 17%
  Population Healthy Nuclei (%): 61%
  Population Hoechst High Intensity Objects (%): 8%
  Population Membrane Permeable-Phenotype (%): 7%
  Population Mitochondria Different-Phenotype (%): 5%
  Population Mitotic Cells (%): 38%
  Population Normal (%): 91%
  Population Pyknosed Nuclei (%): 20%
  Population Tubulin-Different-Phenotype (%): 16%
  Total Cell Count: 56
[9]
  Population Apoptotic (%): 17%
  Population Fragmented Nuclei (%): 9%
  Population Healthy Nuclei (%): 81%
  Population Hoechst High Intensity Objects (%): 3%
  Population Membrane Permeable-Phenotype (%): 1%
  Population Mitochondria Different-Phenotype (%): 17%
  Population Mitotic Cells (%): 82%
  Population Normal (%): 96%
  Population Pyknosed Nuclei (%): 9%
  Population Tubulin-Different-Phenotype (%): 12%
  Total Cell Count: 359
[10]
  Population Apoptotic (%): 33%
  Population Fragmented Nuclei (%): 6%
  Population Healthy Nuclei (%): 89%
  Population Hoechst High Intensity Objects (%): 2%
  Population Membrane Permeable-Phenotype (%): 4%
  Population Mitochondria Different-Phenotype (%): 11%
  Population Mitotic Cells (%): 66%
  Population Normal (%): 97%
  Population Pyknosed Nuclei (%): 3%
  Population Tubulin-Different-Phenotype (%): 32%
  Total Cell Count: 95
[11]
  Population Apoptotic (%): 45%
  Population Fragmented Nuclei (%): 12%
  Population Healthy Nuclei (%): 65%
  Population Hoechst High Intensity Objects (%): 5%
  Population Membrane Permeable-Phenotype (%): 5%
  Population Mitochondria Different-Phenotype (%): 7%
  Population Mitotic Cells (%): 54%
  Population Normal (%): 94%
  Population Pyknosed Nuclei (%): 21%
  Population Tubulin-Different-Phenotype (%): 14%
  Total Cell Count: 332
[12]
  Population Apoptotic (%): 75%
  Population Fragmented Nuclei (%): 17%
  Population Healthy Nuclei (%): 66%
  Population Hoechst High Intensity Objects (%): 10%
  Population Membrane Permeable-Phenotype (%): 13%
  Population Mitochondria Different-Phenotype (%): 13%
  Population Mitotic Cells (%): 25%
  Population Normal (%): 89%
  Population Pyknosed Nuclei (%): 16%
  Population Tubulin-Different-Phenotype (%): 21%
  Total Cell Count: 80
